TAAR1 ag = agonists of human TAAR1; CHO RD-HGA16 TAAR1, Fluo-8 calcium fluorescence; vehicle wells 0%, saturating PEA agonist 100%; activation, % at 3 µM; actives 0.99% (n = 360,000); AID 624467;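 active = activation above the mean activation of all test compounds in the run plus 3 SD, cut at about 38% in these data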
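System: CHO-derived RD-HGA16 cells with stable Gα16 and human TAAR1 / Times: 17-24 h plating, Fluo-8 75 min 37 °C, 30 min RT / Technique: calcium-sensitive Fluo-8 signal, excitation 470-495, emission 515-575 nm / Measure: % activation relative to PEA EC100 response / Benchmarks: DMSO and PEA EC100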
MPTP inh = blocks calcium-induced mitochondrial swelling. isolated mouse mitochondria, Ca2+ swelling absorbance, 30 min. actives 1.4% (n = 360,000). AID 602449. inhibition, % at 10 µM;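 active = inhibition of 50% or more, scaled per plate between neutral and stimulator controls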;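 note: 0% = DMSO wells given calcium and 100% = 1 mM EGTA wells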
TAAR1 antag = human TAAR1 antagonism. Q96RJ0. CHO RD-HGA16 TAAR1, Fluo-8 calcium fluorescence, antagonist. inhibition, % at 3 µM. actives 1.5% (n = 360,000);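 active = inhibition above a per-plate cutoff, the mean inhibition of test compounds on that plate plus 3 SD, cut at about 49% in these data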;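 note: 0% = DMSO plus EC80 beta-PEA response and 100% = DMSO alone without agonist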
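Test system – hTAAR1-expressing CHO RD-HGA16 cells, Gα16-coupled · Also added – β-PEA at EC80 concentration, post-compound challenge · Compound – 3 µM, single point · Incubation – dye loading 75 min at 37 °C, then 30 min room temperature · Measured by – Fluo-8 intracellular calcium dye fluorescence, real-time kinetic reads · Benchmarks – vehicle and agonist controls · Replicates – singlicate, one well per test compound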
DAGLB inhibitor = blocks human DAGLB lipase activity. Q8NCG7. HEK293T DAGLB membrane lysate, EnzChek fluorogenic substrate. inhibition, % at 5.17 µM. actives 0.059% (n = 340,000); in the data active = inhibition above about 34%;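 note: 0% = enzyme with vehicle and 100% = wells lacking enzyme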
Target sequence (Q8NCG7 whole entry, looked up): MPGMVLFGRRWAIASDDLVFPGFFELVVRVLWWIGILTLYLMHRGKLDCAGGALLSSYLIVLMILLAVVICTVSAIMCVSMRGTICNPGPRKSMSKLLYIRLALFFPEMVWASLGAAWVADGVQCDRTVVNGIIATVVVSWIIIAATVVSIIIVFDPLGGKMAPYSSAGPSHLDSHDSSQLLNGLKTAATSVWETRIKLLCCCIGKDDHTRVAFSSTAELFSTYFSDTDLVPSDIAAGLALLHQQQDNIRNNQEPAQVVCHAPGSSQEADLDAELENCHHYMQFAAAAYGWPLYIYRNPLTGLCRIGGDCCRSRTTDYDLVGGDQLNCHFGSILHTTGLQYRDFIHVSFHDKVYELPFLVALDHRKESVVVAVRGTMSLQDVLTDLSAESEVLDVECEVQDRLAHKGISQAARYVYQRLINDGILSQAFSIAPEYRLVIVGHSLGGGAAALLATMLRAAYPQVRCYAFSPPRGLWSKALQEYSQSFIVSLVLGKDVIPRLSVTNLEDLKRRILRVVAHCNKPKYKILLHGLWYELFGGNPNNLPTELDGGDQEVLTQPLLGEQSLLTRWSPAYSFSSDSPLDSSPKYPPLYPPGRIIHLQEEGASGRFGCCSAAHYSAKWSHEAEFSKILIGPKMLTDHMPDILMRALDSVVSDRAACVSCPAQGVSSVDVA
GPR7 antagonist = antagonists of human GPR7 (neuropeptides B/W receptor 1) | P48145 | GPR7-expressing cells, fluorescence antagonist assay | inhibition, % at 4.4 µM | actives 1.1% (n = 290,000); in the data active = inhibition above about 16%, passing the limit was not always enough;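 note: cells stimulated with the agonist NPW; 0% = agonist with vehicle and 100% = vehicle without agonist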
nonsel antag count = nonselective antagonist in TAAR1 antagonist counter-screen; shares compounds with TAAR1 antag; counterscreen cell line, calcium fluorescence, antagonist mode; inhibition, % at 3 µM; actives 77% (n = 2,400); AID 651780; in the data active = inhibition above about 22%;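 note: CHO-Ga16 host cells stimulated with ATP at an EC80 level; 0% = agonist EC80 plus vehicle and 100% = vehicle without agonist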
TAAR1 ant conf = human TAAR1 antagonism, confirmed; shares compounds with TAAR1 antag; TAAR1-expressing cells, fluorescence antagonist read-out; inhibition, % at 3 µM; actives 40% (n = 2,400); in the data active = inhibition above about 49%;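 note: CHO-Ga16 host cells challenged with agonist PEA near its EC80; 0% = agonist at EC80 plus vehicle and 100% = vehicle with no agonist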
Ga16 nonsel ag = nonselective Ga16 agonist in TAAR1 antagonist counter-screen | shares compounds with TAAR1 antag | Ga16-expressing cells, calcium fluorescence, agonist counterscreen | activation, % at 3 µM | actives 18% (n = 2,400); in the data active = activation above about 12%;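 note: 0% = vehicle wells and 100% = saturating stimulus response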
TAAR1 ag counter = activates human TAAR1 in antagonist counter-screen; shares compounds with TAAR1 antag; hTAAR1 cell line, fluorescence activation, agonist mode; activation, % at 3 µM; actives 2% (n = 2,400); AID 651955; in the data active = activation above about 37%;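 note: CHO cells stably expressing TAAR1 with calcium dye readout; 0% = DMSO vehicle and 100% = full agonist response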
Starred values were filed as active, the others as inactive; / = no result given. In the library only some 4% were active in any assay of this set; here they are far more common.

SMILES	TAAR1 ag	MPTP inh	TAAR1 antag	DAGLB inhibitor	GPR7 antagonist	nonsel antag count	TAAR1 ant conf	Ga16 nonsel ag	TAAR1 ag counter
Cc1onc(-c2ccccc2Cl)c1C(=O)Nc1cccc(-c2nc3ncccn3c2C)c1	16.9	-1.4	107.1*	2.4	-14.9	15.8	19.2	6.1	11.8
COC(=O)[C@]12C[C@H](CC(=O)N3CCSCC3)C(=O)N(Cc3ccccc3)C1=C[C@H](C1CCCC1)O[C@@H]2C	-2.1	/	-36.5	/	/	/	/	/	/
COc1ccc(S(=O)(=O)N2CCCc3nc(-c4ccccc4)ccc32)cc1	1.5	/	-3.8	/	/	/	/	/	/
COC(=O)c1ccc(NC(=S)NC(=O)C2CCC2)cc1	0.8	0.6	7.6	-3.6	-7.5	/	/	/	/
COc1ccc(C(=O)Nc2ccc3nc(C)sc3c2)cc1S(=O)(=O)N1CCOCC1	1.4	-0.6	-8.9	-2.5	/	/	/	/	/
Cc1ccc(S(=O)(=O)N2[C@@H](c3ccc(Br)cc3)C(C(=O)O)=CC[C@H]2c2ccc(Cl)cc2)cc1	3.7	0.0	67.8*	3.4	/	17.9	51.4*	2.5	3.6
COc1cccc(CNc2nc3cc(-c4cccc(C(F)(F)F)c4)sc3c(=O)n2C)c1	-0.1	0.9	-1.4	/	/	/	/	/	/
COc1ccc(OC)c(NC(=O)C2CCCN(S(=O)(=O)c3cccc4cccnc34)C2)c1 (centres undefined)	11.6	2.3	60.4*	2.2	-10.0	23.5*	39.6	8.7	6.7
O=C(c1cnn2c(C(F)(F)F)cc(-c3cccs3)nc12)N1CCN(Cc2ccccc2)CC1	4.5	-2.2	59.3*	0.9	-9.3	20.3	38.0	4.1	4.0
COc1ccc(CNC(=O)C(c2cccc(C)c2)N(C(=O)c2csnn2)C2CC2)cc1 (centres undefined)	16.8	-2.3	52.5*	-1.1	-12.8	29.9*	40.5	6.7	6.3
CCc1cc(=O)oc2cc(C)cc(OCC(=O)NCCc3c[nH]c4ccccc34)c12	5.0	0.5	68.8*	0.1	18.6	29.1*	39.8	5.9	0.7
CCOc1ccc2oc(C(=O)N3CCN(c4ccccc4OCC)CC3)c(C)c2c1	2.6	-0.6	59.8*	-7.1	/	19.9	42.8	2.1	10.7
Oc1ccc(Br)cc1-c1ccnn1-c1ccccc1	0.2	2.2	5.8	-2.6	15.9	/	/	/	/
CCCS(=O)(=O)c1c(S(=O)(=O)CCC)c2c(C)cccn2c1C(=O)OC	6.0	0.3	20.0	0.1	-4.6	/	/	/	/
CN(C)CCCOc1cccc(Oc2ccccc2)c1	2.7	0.2	-14.2	-0.7	-4.1	/	/	/	/
CC1=NOC(=O)/C1=C\c1ccc(-c2ccc(Cl)cc2Cl)o1	14.1	-5.2	52.5*	27.1	-10.0	79.2*	71.8*	28.6*	25.4
O=c1ccn(C2CCCCC2)c(=O)[nH]1	0.7	-1.7	3.5	/	/	/	/	/	/
Cc1cc(C)c2c(=O)n(CC(=O)N3CCC(N4CCCCC4)CC3)sc2n1	1.2	1.5	-36.7	-0.3	-6.4	/	/	/	/
O=C(CSc1nnc(CN2CCCC2)n1-c1ccccc1)c1ccc2c(c1)OCO2	0.8	-1.6	10.3	0.8	/	/	/	/	/

Screening data as filed in PubChem BioAssay.
